Measured values as given in ChEMBL document CHEMBL1154664, “From serendipity to rational antituberculosis drug discovery of mefloquine-isoxazole carboxylic acid esters” (J Med Chem, 2009).
pIC50: −log10 of the molar value. Values after ≈ are worked out from the molar mass of the structure shown.

How the values were obtained:
[1] = tested on: Mycobacterium tuberculosis; experiment: Antitubercular activity against Mycobacterium tuberculosis H37Rv at pH 6.8 by Alamar blue susceptibility assay; format: functional
In short: (§1)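 Replicating M. tuberculosis H37Rv cultures; MIC by microplate Alamar Blue assay (MABA) at pH 6.8, run as previously described.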

Vero = experiment: Cytotoxicity against african green monkey Vero cells after 72 hrs; format: cell-based; conditions: Chlorocebus sabaeus
In short: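 VERO green monkey kidney cells exposed to compound for 72 h.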

[2] = tested on: Mycobacterium tuberculosis; experiment: Antitubercular activity against Mycobacterium tuberculosis H37Rv by low oxygen recovery assay; format: functional
In short: (§2)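 Nonreplicating M. tuberculosis H37Rv cultures; MIC determined by low oxygen recovery assay (LORA), run as previously described.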

[3] = Selectivity index, ratio of IC50 for Vero cells to IC50 for Mycobacterium tuberculosis H37Rv by Alamar blue susceptibility assay; format: toxicity, cell-based; conditions: monkey, read-out: Ratio IC50
[4] = Selectivity index, ratio of IC50 for Vero cells to IC50 for Mycobacterium tuberculosis H37Rv by low oxygen recovery assay; format: toxicity, cell-based; conditions: monkey, read-out: Ratio IC50
Mus musculus [5] = experiment: Cmax in BALB/c mouse assessed as 2,8-bis(trifluoromethyl)quinol in-4-ol at 400 mg/kg, po; format: ADME, organism-based; set-up: dose 400 mg/kg, route oral; conditions: in vivo
In short: (§3)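 Female BALB/c mice (20-22 g), groups of twelve, single oral 400 mg/kg dose as a 20 mg/mL suspension in 0.5% carboxymethyl cellulose. Retro-orbital blood at 0, 15, 30, 45, 90 and 120 min. Plasma obtained by centrifugation, then precipitated with three volumes of acetonitrile containing internal standard. Parent and metabolites quantified by LC-MS-MS using positive electrospray and selected reaction monitoring.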

Mus musculus [6] = experiment: Plasma concentration in BALB/c mouse assessed as 5-((2,8-bis(trifluoromethyl)qu inolin-4-yloxy)methyl)isoxazole-3-carboxylic acid at 400 mg/kg, po after 90 mins; format: ADME, organism-based; set-up: dose 400 mg/kg, route oral; conditions: in vivo, 1.5 h; in short: as §3
Mus musculus [7] = experiment: Tmax in BALB/c mouse assessed as 2,8-bis(trifluoromethyl)quinol in-4-ol at 400 mg/kg, po; format: ADME, organism-based; set-up: dose 400 mg/kg, route oral; conditions: in vivo; in short: as §3
[8] = Cmax in BALB/c mouse at 400 mg/kg, po; format: ADME, organism-based; set-up: dose 400 mg/kg, route oral; conditions: in vivo; in short: as §3
Mus musculus [9] = experiment: Cmax in BALB/c mouse assessed as E-Ethyl 5-[2-(4-quinolinyl)eth enyl]-3-isoxazolecarboxylate at 400 mg/kg, po; format: ADME, organism-based; set-up: dose 400 mg/kg, route oral; conditions: in vivo; in short: as §3
[10] = AUC in BALB/c mouse at 400 mg/kg, po; format: ADME, organism-based; set-up: dose 400 mg/kg, route oral; conditions: plasma; in short: as §3
[11] = tested on: Mycobacterium tuberculosis; experiment: Antitubercular activity against Mycobacterium tuberculosis infected in macrophages assessed as reduction in colony forming unit; format: functional
Mus musculus [12] = experiment: Plasma concentration in BALB/c mouse assessed as 5-((2,8-bis(trifluoromethyl)qu inolin-4-yloxy)methyl)isoxazole-3-carboxylic acid at 400 mg/kg, po after 3 hrs; format: ADME, organism-based; set-up: dose 400 mg/kg, route oral; conditions: in vivo
Mus musculus [13] = experiment: Plasma concentration in BALB/c mouse assessed as 5-((2,8-bis(trifluoromethyl)qu inolin-4-yloxy)methyl)isoxazole-3-carboxylic acid at 400 mg/kg, po after 30 mins; format: ADME, organism-based; set-up: dose 400 mg/kg, route oral; conditions: in vivo, 0.5 h; in short: as §3
[14] = tested on: Mycobacterium tuberculosis; experiment: Antitubercular activity against replicating Mycobacterium tuberculosis; format: functional; in short: as §1
[15] = Half life in BALB/c mouse at 400 mg/kg, po; format: ADME, organism-based; set-up: dose 400 mg/kg, route oral; conditions: in vivo; in short: as §3
[16] = tested on: Mycobacterium tuberculosis; experiment: Antitubercular activity against non replicating Mycobacterium tuberculosis; format: functional; in short: as §2

Structure (SMILES) | MIC [1] | pIC50 (Vero) | MIC [2] | selectivity ratio [3] | selectivity ratio [4] | further results
OC(c1cc(C(F)(F)F)nc2c(C(F)(F)F)cccc12)C1CCCCN1 (stereo not drawn) [MEFLOQUINE] | 13 µM (≈ 4.92 µg/mL) | 4.96 | 7 µM (≈ 2.65 µg/mL) | 0.9 | 1.6 | 
CCOC(=O)c1cc(/C=C\c2ccc3ncccc3c2)on1 | 1.3 µM (≈ 0.383 µg/mL) | < 3.89 | 12.4 µM (≈ 3.65 µg/mL) | > 98.4 | > 10.3 | 
CCCCC(Oc1cc(C(F)(F)F)nc2c(C(F)(F)F)cccc12)c1cc(C(=O)OCC)no1 (stereo not drawn) | 116 µM (≈ 56.8 µg/mL) | 4.37 | 11.9 µM (≈ 5.84 µg/mL) | 0.3 | 3.6 | 
CCOC(=O)c1cc(/C=C/c2ccnc3ccc(OC)cc23)on1 | 0.4 µM (≈ 0.13 µg/mL) | < 3.89 | 1.1 µM (≈ 0.357 µg/mL) | > 320 | > 116 | 
CCOC(=O)c1cc(/C=C\c2ccnc3ccccc23)on1 | 0.6 µM (≈ 0.177 µg/mL) | < 3.89 | 3 µM (≈ 0.883 µg/mL) | > 213 | > 42.7 | 
CCOC(=O)c1cc(COc2cc(C(F)(F)F)nc3c(C(F)(F)F)cccc23)on1 | 0.9 µM (≈ 0.391 µg/mL) | < 3.89 | 12.2 µM (≈ 5.3 µg/mL) | > 144 | > 10.5 | Cmax (Mus musculus [5]): 2710 ng/mL; Cp (Mus musculus [6]): 26 ng/mL; Tmax (Mus musculus [7]): 0.5 h; Cmax [8]: 1 µM; Cmax (Mus musculus [9]): 30 ng/mL; AUC [10]: 2.2 µM·h; EC90 [11]: 4.1 µM; Cp (Mus musculus [12]): 100 ng/mL; Cp (Mus musculus [13]): 400 ng/mL; MIC [14]: 0.9 µM (≈ 0.391 µg/mL); half-life [15]: 1.6 h; MIC [16]: 12.2 µM (≈ 5.3 µg/mL)
CCOC(=O)c1cc(C(C)Oc2cc(C(F)(F)F)nc3c(C(F)(F)F)cccc23)on1 (stereo not drawn) | 4.2 µM (≈ 1.88 µg/mL) | < 3.89 | 20.7 µM (≈ 9.28 µg/mL) | > 30.5 | > 6.2 | 
CCOC(=O)c1cc(/C=C/c2cc(C(F)(F)F)nc3c(C(F)(F)F)cccc23)on1 | 2.7 µM (≈ 1.16 µg/mL) | < 3.89 | 38.9 µM (≈ 16.7 µg/mL) | > 47.5 | > 3.3 | 
CCOC(=O)c1cc(/C=C\c2cc(C(F)(F)F)nc3ccc(C(F)(F)F)cc23)on1 |  | < 3.89 |  |  |  | 
CCOC(=O)c1cc(C(Oc2cc(C(F)(F)F)nc3c(C(F)(F)F)cccc23)c2ccccc2)on1 (stereo not drawn) | > 128 µM | < 3.89 | > 128 µM |  |  | 
CO[C@H]1/C=C/O[C@@]2(C)Oc3c(C)c(O)c4c(O)c(c(/C=N/N5CCN(C)CC5)c(O)c4c3C2=O)NC(=O)/C(C)=C\C=C\[C@H](C)[C@H](O)[C@@H](C)[C@@H](O)[C@@H](C)[C@H](OC(C)=O)[C@@H]1C [RIFAMPIN] | 0.1 µM (≈ 0.0823 µg/mL) |  | 2 µM (≈ 1.65 µg/mL) | 1220 | 61 | 
CCOC(=O)c1cc(CCc2cc(C(F)(F)F)nc3c(C(F)(F)F)cccc23)on1 | 5.7 µM (≈ 2.46 µg/mL) | < 3.89 | 12.6 µM (≈ 5.45 µg/mL) | > 22.5 | > 10.2 | 
O=C(O)c1cc(/C=C/c2ccnc3ccccc23)on1 |  | < 3.89 |  |  |  | 
CCOC(=O)c1cc(/C=C\c2ccnc3ccc(OC)cc23)on1 | 1.6 µM (≈ 0.519 µg/mL) | < 3.89 | 2 µM (≈ 0.649 µg/mL) | > 80 | > 64 | 
CCOC(=O)c1cc(CCc2ccnc3ccccc23)on1 | 2.7 µM (≈ 0.8 µg/mL) | < 3.89 | 22.5 µM (≈ 6.67 µg/mL) | > 47.5 | > 5.7 | 
CCOC(=O)c1cc(/C=C/c2ccc3ncccc3c2)on1 | 0.9 µM (≈ 0.265 µg/mL) | < 3.89 | 9.3 µM (≈ 2.74 µg/mL) | > 142 | > 13.8 | 
CCOC(=O)c1cc(C(=O)Nc2cc(C(F)(F)F)nc3c(C(F)(F)F)cccc23)on1 | 29.5 µM (≈ 13.2 µg/mL) | < 3.89 | > 128 µM | > 4.3 |  | 
CCOC(=O)c1cc(C(C)(C)Oc2cc(C(F)(F)F)nc3c(C(F)(F)F)cccc23)on1 | 6.8 µM (≈ 3.14 µg/mL) | 4.64 | 22.1 µM (≈ 10.2 µg/mL) | 0.6 | 1 | 
CCOC(=O)c1cc(/C=C/c2ccnc3ccccc23)on1 | 0.2 µM (≈ 0.0589 µg/mL) | < 3.89 | 2.6 µM (≈ 0.765 µg/mL) | > 640 | > 49.2 | Cmax [8]: 61.7 µM; AUC [10]: 156 µM·h; half-life [15]: 1.9 h
CCOC(=O)c1cc(-c2cc(C(F)(F)F)nc3c(C(F)(F)F)cccc23)on1 | 16.5 µM (≈ 6.67 µg/mL) | < 3.89 | 48.1 µM (≈ 19.4 µg/mL) | > 7.8 | > 2.7 | 
